Screens as filed in PubChem.
PglD inh: C. jejuni PglD acetyltransferase inhibitors, primary screen, biochemical, DTNB colorimetric, single point; 360,000 tested, 0.098% active; AID 602405, 2012; purified PglD enzyme, DTNB colorimetric CoA detection; inhibition, % at 12.5 µM; in the data active = inhibition above about 16%, passing the limit was not always enough
miR122 inh: miR-122 Renilla sensor signal increase in Huh7, primary screen, miR-122 inhibitor project, cell-based, single point, plate reader | activation (reporter increase), % at 12.5 µM | AID 602342, 2012 | Huh7 miR-122 Renilla luciferase sensor, 48 h; neutral wells = 0, positive control = 100 | 340,000 tested, 0.3% active;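 active = mean replicate activation score at least 90 and every replicate individually at or above 90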;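 note: higher luciferase means less miR-122 activity so hits act as miR-122 inhibitors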
Cneo AK release: Cryptococcus neoformans cell lysis inducers, primary screen, AK release luminescence, single concentration; C. neoformans lysis, adenylate kinase release luminescence, 4 h; normalised: neutral wells 0, clomiphene wells 100; lysis activity, % at 15 µM; 360,000 tested, 0.2% active;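 active = mean lysis activity across replicates of at least 80%, whatever share of replicates individually reach that level; inactive = mean lysis activity below 80%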
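Schedule: static 4 h at 37 °C with compound, 1 h detection; system: C. neoformans cells; benchmarks: Clomiphene as positive control; buffer or medium: fresh YPD medium; measure: luminescence rise reflecting yeast cell lysis; measured by: luminescent adenylate kinase detection reagent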
CAL PDZ FP-1: untagged CAL PDZ binding inhibitors, primary screen, biochemical, fluorescence polarization, HTS | Golgi-associated PDZ and coiled-coil motif-containing protein (Homo sapiens), Q9HD26 | purified CAL PDZ, TMR-peptide fluorescence polarization, 1 h | inhibition, % at 24.9 µM | 300,000 tested, 0.92% active | AID 602252, 2012;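 active = mean inhibition of at least 30% with at least half of replicates also reaching 30%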;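 note: 0% = DMSO neutral control and 100% = excess unlabeled competitor peptide PRC23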
CAL PDZ FP-2: CAL PDZ peptide-binding inhibitors, primary screen, biochemical, fluorescence polarization, Cer-tagged CAL PDZ, HTS. purified CAL PDZ, TMR-peptide fluorescence polarization, 1 h. AID 504414, 2011. 330,000 tested, 0.02% active. inhibition, % at 20 µM. Golgi-associated PDZ and coiled-coil motif-containing protein (Homo sapiens), Q9HD26;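 active = highest replicate inhibition of at least 40%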;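 note: plate controls were DMSO neutral control wells for no effect and unlabeled competitor peptide control wells for full effect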
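Assay system – tagged CAL PDZ protein CerCALP, purified · Timing – 1 h at RT · Compound – single point, 20 µM · Measured by – fluorescence polarization from S- and P-plane intensities, G-factor corrected · Evaluation – inhibition from polarization loss · Probe or stimulus – TMR reporter peptide T*-PRC34 · Buffer or medium – pH 7.4 phosphate-saline buffer, reducing agent, detergent, IgG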
Starred values were filed as active, the others as inactive; nt = not tested or not shown; [ ] = another dose, or the depositor's remark. An excerpt weighted towards active compounds, which were near 1.1% of everything screened.

SMILES	PglD inh	miR122 inh	Cneo AK release	CAL PDZ FP-1	CAL PDZ FP-2
CCn1cc(/C=N\NC(=O)c2c[nH]c3ccccc23)c(C)n1	nt	nt	nt	-3	-1
C[C@@H]1CN([C@H](C)CO)C(=O)c2cc(NC(=O)c3ccncc3)ccc2O[C@@H]1CN(C)S(=O)(=O)c1ccc(Cl)cc1	3	179*[16.7 µM]	-2	nt	nt
CCN1C(=O)c2cccc3c(S(=O)(=O)Nc4ncccc4C)ccc1c23	-7	96*	-8	-6	-2
Cc1ccc(Cn2cnc3c(cnn3C(C)(C)C)c2=O)cc1	nt	-3	nt	1	-1
Cc1cccc(C)c1NC(=S)NCc1ccccc1	2	25	1	-4	-3
O=S(=O)(NCc1ccccc1)c1ccc(Cl)c(S(=O)(=O)NCc2ccccc2)c1	-3	106*	-1	6	0
COc1cccc(C(=O)COC(=O)c2ccc(NC(C)=O)cc2)c1	nt	nt	nt	53*	-1
C[C@H](CO)N1C[C@H](C)[C@H](CN(C)CC2CCCCC2)Oc2ccc(NC(=O)Cc3cn(C)c4ccccc34)cc2C1=O	2	2[16.7 µM]	6	nt	nt
C[C@@H]1CN([C@H](C)CO)C(=O)c2cc(C#Cc3ccc(F)cc3)cnc2O[C@@H]1CN(C)CC1CC1	-1	-8[16.7 µM]	5	nt	nt
C[C@@H]1CN([C@H](C)CO)C(=O)c2cc(NC(=O)c3ccccc3)ccc2O[C@@H](C)CCCCO[C@@H]1CN(C)Cc1ccc(C(F)(F)F)cc1	1	-14[16.7 µM]	-2	nt	nt
CC(C)CC#Cc1cnc2c(c1)C(=O)N([C@@H](C)CO)C[C@H](C)[C@@H](CN(C)Cc1cccc(F)c1)O2	0	-6[16.7 µM]	-1	nt	nt
CC1(C)C2CC=C(/C=N/NC(=O)c3ccc(O)cc3)C1C2 (stereo unspecified)	nt	nt	nt	78*	-2
Cc1cc(S(=O)(=O)Nc2ccc3cn[nH]c3c2)c(C)cc1Cl	-5	144*	1	-7	-1
CCN(CC)CCN1C(=O)C(=O)/C(=C(/O)c2c(C)[nH]c(C(=O)OC)c2C)C1c1ccccc1 (stereo unspecified)	-4	6	0	-8	-3
CCOc1ccc(NC(=O)CC2C(=O)N(c3cccc(OC)c3)C(=O)N2CCOC)cc1 (stereo unspecified)	0	8	-4	59*	-2
CC(C)NC(=O)Nc1cccc2c1O[C@H](CN(C)S(=O)(=O)c1ccc(F)cc1)[C@@H](C)CN([C@@H](C)CO)C2=O	-2	-7[16.7 µM]	-3	nt	nt
CC(C)NC(=O)Nc1ccc2c(c1)CC(=O)N([C@H](C)CO)C[C@@H](C)[C@H](CN(C)Cc1ccc3c(c1)OCO3)O2	1	33[16.7 µM]	100*	nt	nt
COc1ccc(OC)c(S(=O)(=O)NC2CCCCC2)c1	-1	84	0	-2	-2
O=C(C=C1CCN(c2ncc(C(F)(F)F)cc2Cl)CC1)NNC(=O)Nc1ccc(Cl)cc1	-1	-4	0	74*	5
C[C@@H]1CCCCO[C@@H](CN(C)S(=O)(=O)c2ccc(F)cc2)[C@H](C)CN([C@H](C)CO)C(=O)c2cc(NC(=O)Nc3cccc4ccccc34)ccc2O1	-3	-3[16.7 µM]	-6	nt	nt
COc1ccc2c(-c3ccc(OCCN4CCCCC4)cc3)c(-c3ccccc3OC)sc2c1	5	2	13	32*	-1
CCOc1cc2[nH]c(=O)n(CCC(=O)NCCc3ccc(OC)c(OC)c3)c(=O)c2cc1OCC	3	3	-2	62*	-1
COc1ccc(CCNC(=O)COC(=O)Cn2cnc3ccccc3c2=O)cc1	-4	186*	3	-2	0
COc1ccc(NC(=O)N(C)C[C@H]2OCCCC[C@@H](C)Oc3ccc(NC(=O)c4ccccc4)cc3C(=O)N([C@@H](C)CO)C[C@H]2C)cc1	-5	12[16.7 µM]	102*	nt	nt
COCCNC(=O)C(=O)NCCN1CCOCC1	-3	1	-1	-4	-1
SMILES	PglD inh	miR122 inh	Cneo AK release	CAL PDZ FP-1	CAL PDZ FP-2
O=S(=O)(NCc1ccco1)c1ccc(Cl)cc1Cl	-2	12	2	-1	-3
C[C@@H]1CN([C@@H](C)CO)C(=O)c2cc(NS(=O)(=O)c3ccccc3)ccc2O[C@@H](C)CCCCO[C@H]1CN(C)C(=O)CCC(F)(F)F	0	-10[16.7 µM]	-1	nt	nt
O=C(/C=C/c1ccco1)Nc1ccc2c(c1)OCO2	nt	nt	nt	60*	nt
Cc1cc2[nH]c(=O)c(=O)[nH]c2cc1S(=O)(=O)Nc1ccccc1F	8	-5	0	11	-2
CC(=O)c1ccc(NS(=O)(=O)c2cc3c(cc2C)N(C)CCO3)cc1	-3	71	7	nt	0
N#CCNC(=O)c1nn2c(C(F)(F)F)cc(-c3ccccc3)nc2c1Br	3	nt	-2	75*	nt
Cc1noc(C)c1NC(=O)Nc1ccc2c(c1)C(=O)N([C@@H](C)CO)C[C@H](C)[C@@H](CN(C)C(=O)Nc1ccc(C(F)(F)F)cc1)O2	1	-18[16.7 µM]	5	nt	nt
Nc1cccc(/C=C/c2ccncc2)c1	nt	nt	nt	74*	-2
Fc1ccccc1NC(=S)NCCc1cccc(Cl)c1	3	6	97*	2	-3
COc1ccc(S(=O)(=O)NC2CCCCC2)c(C)c1C	11	111*	-2	1	0
N/C(=N\OC(=O)c1ccc2c(c1)OCO2)c1ccncc1	0	-2	-5	48*	-1
CC(C)(C)S(=O)(=O)c1cnc2c(-c3ccsc3)cnn2c1N	nt	nt	nt	48*	0
O=C(C[C@@H]1CC[C@H](NC(=O)Cc2ccccn2)[C@@H](CO)O1)NCCc1ccccc1	-1	nt	95*	nt	nt
Cn1c(NCC(O)CO)nc2c1c(=O)n(Cc1ccc(Cl)c(Cl)c1)c(=O)n2C (stereo unspecified)	0	-6	-4	-6	0
O=C1CSC(c2ccncc2)N1Cc1ccccc1 (stereo unspecified)	nt	1	nt	-4	1
Fc1ccc(CCNc2ncnc3[nH]ncc23)cc1	1	-4	-1	nt	-1
CCc1ncc(CN2CCCC(C(=O)Nc3cccc(-c4ccc(F)cc4)c3)C2)cn1 (stereo unspecified)	0	-14	2	-6	-3
COc1ccc(CCN(C)C(=O)C2CCN(Cc3ccccc3)CC2)cc1OC	-6	nt	-1	-1	-4
Cc1cc(C(=O)Nc2ccc3c(c2)C(=O)N(C)[C@H]2CC[C@@H](CC(=O)N[C@@H](C)c4ccccc4)O[C@H]2CO3)no1	3	-33[16.7 µM]	100*	nt	nt
CC(CNS(=O)(=O)c1ccc2c(c1)CC(=O)N2C)c1ccccc1 (stereo unspecified)	-3	1	-2	0	-1
CCCCn1c(N)c(N(CC)C(=O)C2CCCC2)c(=O)[nH]c1=O	2	1	-3	-1	0
CC(C)CN1C(=O)C(=O)N(CC(=O)c2ccc[nH]2)C1=O	nt	nt	nt	-1	-2
